MEKK3 PB1 HTS: modulators of MEKK3-MEK5 PB1 binding, primary screen, biochemical, wildtype MEKK3, multiplex bead flow cytometry, Alexa488-MEK5; bead-based flow cytometry, Alexa488-MEK5 binding to MEKK3; actives lie on both sides; 0 = blocked by unlabeled MEK5, 100 = vehicle; binding response (% of control), % at 10 µM; actives 1.4% (n = 290,000);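 active means binding response more than 3 SD above or below the average of its plate-row segment, actives on both sides; inconclusive means wells at one plate position flagged as instrument error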;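 further: Alexa488 bead fluorescence after subtracting the streptavidin-only scavenger bead signal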
PREPL inhibitor: PREPL enzyme inhibitors, primary screen, biochemical, fluorescence polarization | inhibition, % at 5.96 µM | actives 0.68% (n = 320,000) | Prolyl endopeptidase-like (Homo sapiens), Q4J6C6 | recombinant PREPL, fluorescence polarization activity-based probe; in the data active means inhibition above about 43%;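 further: 0% = enzyme with DMSO and 100% = wells lacking enzyme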
UBC13 inh: UBC13 polyubiquitin chain formation inhibitors, primary screen, biochemical, TR-FRET, uHTS; Ubiquitin-conjugating enzyme E2 N (Homo sapiens), P61088; inhibition, % at 20 µM; actives 0.47% (n = 330,000); in the data active means inhibition above about 45%, passing the limit was not always enough; inconclusive means no clear call, values can overlap the other calls
Target sequence (P61088 whole entry, looked up): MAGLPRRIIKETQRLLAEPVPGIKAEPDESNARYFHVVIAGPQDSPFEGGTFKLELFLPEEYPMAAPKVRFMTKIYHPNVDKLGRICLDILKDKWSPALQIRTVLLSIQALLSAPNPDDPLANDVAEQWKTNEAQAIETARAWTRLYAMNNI
MEKK2mut PB1 HTS: MEK5 binding signal on mutant MEKK2 PB1, primary screen, biochemical, multiplex bead flow cytometry, Alexa488-MEK5 | Alexa488-MEK5 binding to MEKK2 mutant | percent response, % at 10 µM | actives 0.35% (n = 290,000); in the data active means percent response above about 24%, passing the limit was not always enough
Apaf-1 inh: inhibitors of human Apaf-1 apoptosome, primary screen, biochemical, DEVD-Rh110 fluorescence, uHTS | actives 0.71% (n = 330,000) | inhibition, % at 20 µM | reconstituted apoptosome caspase-3 activity; active means inhibition of at least 40% at 20 µM;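 further: plate controls were DMSO wells for no effect and DEVD-CHO caspase inhibitor wells for full effect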
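detection = Rh110 fluorescence intensity | test system = biochemical Apaf-1 apoptosome reconstitution | also added = cytochrome c and DEVD-Rh110 substrate | schedule = 30 min plus 50 min, RT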
MEKK2wt PB1 HTS: modulators of MEK5 binding to wildtype MEKK2, primary screen, biochemical, multiplex bead flow cytometry, Alexa488-MEK5 | actives 1.1% (n = 290,000) | Mitogen-activated protein kinase kinase kinase 2 (Homo sapiens), Q9Y2U5 | Alexa488-MEK5 binding to MEKK2 WT; actives lie on both sides | binding response (% of control), % at 10 µM; in the data active means binding response below about 67% or above about 130%; inconclusive means no clear call, values can overlap the other calls; inactive means in between
Casp3 UBC13 ctr: CASP3 inhibitor validation, counterassay for project on UBE2N polyubiquitination blockers, biochemical, one dose; shares compounds with UBC13 inh; Recombinant caspase-3, Caspase-Glo 3/7 luminescence, 60 min; inhibition, % at 20 µM; actives 4% (n = 1,400);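 active means mean inhibition across replicates above about 26%, limit read from the data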;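 further: plate controls were DMSO with caspase-3 for no effect and DMSO wells lacking enzyme for full effect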
Target sequence (P42574 whole entry, looked up): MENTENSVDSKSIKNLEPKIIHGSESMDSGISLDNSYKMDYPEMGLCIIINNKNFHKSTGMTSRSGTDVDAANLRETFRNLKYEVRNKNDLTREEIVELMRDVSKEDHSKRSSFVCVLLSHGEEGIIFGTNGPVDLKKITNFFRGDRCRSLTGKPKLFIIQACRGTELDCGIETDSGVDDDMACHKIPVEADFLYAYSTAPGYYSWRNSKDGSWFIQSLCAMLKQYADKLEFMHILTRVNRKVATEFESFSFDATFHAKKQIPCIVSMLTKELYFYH
UBC13 confirm: UBC13 polyubiquitination inhibitors, single-point retest, confirmation, biochemical, TR-FRET, single concentration; shares compounds with UBC13 inh; inhibition, % at 10 µM; actives 68% (n = 1,400); AID 488859, 2010; in the data active means inhibition above about 45%; inconclusive means no clear call, values can overlap the other calls
Starred values were filed as active, the others as inactive; i = inactive; ? = inconclusive; . = no result shown. The list is not random: actives were taken first. Their share in the collection is about 3.1%.

SMILES	MEKK3 PB1 HTS	PREPL inhibitor	UBC13 inh	MEKK2mut PB1 HTS	Apaf-1 inh	MEKK2wt PB1 HTS	Casp3 UBC13 ctr	UBC13 confirm
CCN(CC)CCNC(=O)c1cc2c(=O)n(CC)c3ccccc3c2s1	103	-14	57*	6	8	111	0	62*
CCc1ccccc1N(C)S(=O)(=O)c1ccc(-c2cc(C)no2)s1	99	-7	0	0	11	97	.	.
Cc1ccc(-n2cc(CNCCc3cscn3)c(-c3ccc(F)cc3)n2)cc1	76	-29	13	-8	19	89	.	.
COc1ccc(NC(=O)c2nc[nH]c2C(=O)NCc2ccccc2)cc1	.	1	60*	.	16	.	8	8
Cc1nn(C)cc1-c1csc(N)n1	100	2	3	2	-9	102	.	.
CCCCNc1cc(C)nc(NCc2ccccc2)n1	106	-1	48*	10	3	133	-4	56*
COc1cc(C#Cc2c(-c3cncn3C)n(C)c3ccc(Br)cc23)cc(OC)c1	.	23	46*	.	39	.	-3	37
Cc1ccc(OCC(=O)N2CCN(C(=O)CCC3CCCC3)CC2)cc1	108	4	9	7	-13	112	.	.
COc1cc(/C=C2/SC(=Nc3ccc(O)cc3)NC2=O)cc(OC)c1O	99	-23	48*	-5	3	99	-3	47*
O=C(CSc1nc2ccsc2c(=O)n1Cc1ccc(C(=O)O)cc1)NCc1ccco1	97	-6	61*	-3	-4	97	1	60*
CC(C)Cn1cc(C(=O)NC2CCN(Cc3ccccc3)CC2)c2c3ccccc3n(C)c2c1=O	.	20	68*	.	19	.	-2	45
Cc1ccc(Nc2c(-c3ccccc3)nc3cnccn23)cc1	100	-12	6	-5	9	96	.	.
Cc1ncc(S(=O)(=O)c2ccc(Cl)cc2)c(N)n1	.	2	45*	.	-4	.	-1	49*
CCCCNc1c(-c2ccc(OC)c(SC3CCCCC3)c2)nc2cc(C)ccn12	.	18	50*	.	21	.	3	22
Cc1ccc(C)c(CN2CCC(n3nccc3NC(=O)CCCc3ccccc3)CC2)c1	97	7	4	10	13	112	.	.
COc1ccc(CNc2nc(-c3cccnc3)nn2C(=O)CC(C)C)cc1	102	20	12	5	17	107	.	.
CCOC(=O)C(C)Sc1nc2c(cnn2-c2ccc(F)cc2)c(=O)[nH]1 (centres undefined)	106	-1	-6	6	10	109	.	.
CCSc1ccccc1-c1nc(-c2ccncc2)no1	100	-5	18	4	15	102	.	.
COc1ccc(/C=N/NC(=O)CCC(=O)Nc2ccccc2)cc1OC	107	-5	3	3	-10	101	.	.
O=C(Nc1cccc(Br)c1)c1cc(S(=O)(=O)N2CCOCC2)cs1	107	-1	3	10	11	107	.	.
COc1cccc2sc3ccc(C#CC4(O)CCCCC4)cc3c(=O)c12	103	-21	53*	-3	20	89	91*	?
CCC[C@@H](CN[C@@H](CNC)C(C)C)NCCCCc1ccccc1	104	25	6	-3	2	119	.	.
CCC1(CC)NC(=O)N(CC(=O)NC(=O)NCc2ccccc2)C1=O	106	0	0	8	-2	108	.	.
Cc1cc2cc(CNC(=O)Cc3ccc([N+](=O)[O-])cc3)ccc2n1C	92	22	-5	-9	-2	88	.	.
O=C(NC1(C(F)(F)F)N=C2SCCN2C1=O)c1cccnc1 (centres undefined)	121	-11	48*	-1	1	120	-3	-8
SMILES	MEKK3 PB1 HTS	PREPL inhibitor	UBC13 inh	MEKK2mut PB1 HTS	Apaf-1 inh	MEKK2wt PB1 HTS	Casp3 UBC13 ctr	UBC13 confirm
CCOC(=O)c1ccc(NC(=O)c2nc[nH]c2C(=O)N[C@H](C)c2ccccc2)cc1	88	-1	70*	-18	20	83	-3	34
Oc1ccc2ccccc2c1CNc1ccccn1	98	-27	56*	3	1	106	-2	49*
COc1cc2c(cc1OC)CN(CC(=O)Nc1ccc(F)cc1)C(C(=O)O)C2 (centres undefined)	100	7	6	7	4	104	.	.
O=C(CCNC(=O)Cn1ccc2ccccc2c1=O)NCCN1CCc2ccccc2C1	109	14	0	8	5	112	.	.
COc1cc(/C=N\NC(=O)c2sc(N)nc2C)cc(OC)c1OC	105	2	105*	1	-2	110	1	111*
Cc1nc2ccccc2cc1C(=O)N/N=C/c1ccco1	96	-3	-12	-2	-7	98	.	.
CC(=O)c1c(C)n(-c2ccccc2Br)c2ccc(O)cc12	100	.	-2	0	11	104	.	.
Cc1cccc(NC(=O)c2cc(-c3ccc(C)s3)nc3ccccc23)n1	105	-2	47*	-1	0	105	3	40
CCN(CC)c1ccc(/C=C2/C(=O)ON=C2C)cc1	88	-1	i	13	-9	122	.	.
CCCCNC(=S)N=Nc1c(O)[nH]c2ccccc12	96	7	85*	-2	4	95	2	102*
Cc1onc(-c2ccccc2)c1C(=O)Nc1cccc2nsnc12	100	5	49*	-2	-4	102	1	45
COc1ccc(CNn2c(C)nc3ccccc3c2=O)cc1	88	4	47*	-8	-7	95	-2	49*
Cc1cccc(CCNS(=O)(=O)c2ccc3c(c2)NC(=O)CS3)c1	102	-17	-6	0	9	101	.	.
CCCCN(CC)CCCNC(=O)c1cc2c(=O)n(C)c3ccccc3c2n1C	97	-43	49*	0	13	103	-4	36
CCC(=O)NC(C)c1cc(Cl)c2ccccc2c1O (centres undefined)	.	12	51*	.	0	.	0	34
